Data on seven compounds can be found in ChEMBL document CHEMBL1123080, “Synthesis and antiviral activity of the carbocyclic analogues of (E)-5-(2-halovinyl)-2'-deoxyuridines and (E)-5-(2-halovinyl)-2'-deoxycytidines” (1985).

The subject of this test is Vaccinia virus. The experiment in a line: Minimum inhibitory concentration (MIC) required to reduce vaccinia virus induced cytopathogenicity in primary rabbit kidney cell cultures. The format is functional. The conditions noted are these: Orthopoxvirus vaccinia. In outline:
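Primary rabbit kidney cell cultures were infected with virus and treated with compound. The MIC is the concentration that reduces virus-induced cytopathogenicity by 50%. Cytotoxicity was scored as microscopically visible alteration of normal cell morphology, with 400 μg/mL the highest concentration tested.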

Values after ≈ are worked out from the molar mass of the structure shown. A value given as a limit tells only on which side of the number the result lay.

`O=c1[nH]c(=O)n(C2CC(O)C(CO)C2)cc1/C=C/I` (configuration not stated) showed an MIC50 of 300 mg/L (≈ 793 µM).

Regarding `Nc1nc(=O)n(C2CC(O)C(CO)C2)cc1/C=C/Br` (configuration not stated), the MIC50 is more than 200 mg/L. For `O=c1[nH]c(=O)n([C@H]2C[C@H](O)[C@@H](CO)O2)cc1/C=C/I`, the MIC50 was 7 mg/L (≈ 18.4 µM). Next, `O=c1[nH]c(=O)n([C@@H]2C[C@H](CO)[C@@H](O)C2)cc1I`: 20 mg/L (≈ 56.8 µM); `NC1NC(=O)N([C@H]2C[C@H](O)[C@@H](CO)O2)C=C1/C=C/Br` (some centres not stated): 200 mg/L (≈ 598 µM); `O=c1[nH]c(=O)n([C@H]2C[C@@H](CO)[C@H](O)C2)cc1/C=C/Br`: 300 mg/L (≈ 906 µM). Compound `O=c1[nH]c(=O)n([C@H]2C[C@H](O)[C@@H](CO)O2)cc1I` [IDOXURIDINE] displayed an MIC50 of 0.2 mg/L (≈ 0.565 µM).
